ChEMBL document CHEMBL4613280, “Development of Pyrazolo[3,4-d]pyrimidine Kinase Inhibitors as Potential Clinical Candidates for Glioblastoma Multiforme” (ACS Med Chem Lett, 2020)
Active and inactive are the calls of the source. The rule behind the calls is not given here.

What was measured:
[1] = species: Homo sapiens; assay: Induction of apoptotic death in human GCE28 cells assessed as nuclear fragmentation at 12.5 uM measured after 48 hrs by Hoechst 33342/propidium iodide staining based fluorescence microscopy analysis; type: functional, cell-based
Outline: (§1)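 Cells dosed 48 h with 12.5 μM inhibitor, with 70% ethanol or DMEM (negative) as controls. Nuclei then double-stained with Hoechst 33342 and propidium iodide and examined by fluorescence microscopy.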

[2] = species: Homo sapiens; assay: Cytotoxicity against human GIN8 cells assessed as reduction in cell viability at 5 ug/ml measured after 48 hrs using compound dissolved in DMSO by Prestoblue assay; type: functional, cell-based
Outline: (§2)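 Inhibitor either dissolved in DMSO, inkjet-printed into polymer, or suspended in PBS, then diluted in DMEM. Polymer-alone and untreated controls included. Viability read by PrestoBlue after 48 h, mean ± SD.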

[3] = species: Homo sapiens; assay: Cytotoxicity against human GIN8 cells assessed as cell viability at 5 ug/ml measured after 48 hrs using compound suspended in PBS by Prestoblue assay; type: functional, cell-based; outline: as §2
[4] = species: Homo sapiens; assay: Induction of apoptotic death in human GIN8 cells assessed as […] at 12.5 uM measured after 48 hrs by Hoechst 33342/propidium iodide staining based fluorescence microscopy analysis; type: functional, cell-based; outline: as §1
[5] = species: Homo sapiens; assay: Induction of apoptosis in human GIN8 cells assessed as increase in caspase 3/7 activation at 12.5 uM measured after 48 hrs by CellEvent caspase 3/7 probe based fluorescence analysis; type: functional, cell-based
Outline: (§3)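 Cells exposed 48 h to compounds diluted in 10% FBS DMEM. Activated caspase-3/7 detected with the CellEvent probe. Staurosporine 10.0 μM served as reference inducer. Mean ± SEM (n = 3). Two-way ANOVA with Dunnett's test.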

[6] = species: Homo sapiens; assay: Induction of necrosis in human GIN28 cells assessed as induction of nuclear membrane permeability at 12.5 uM measured after 48 hrs by Hoechst 33342/propidium iodide staining based fluorescence microscopy analysis; type: functional, cell-based; outline: as §1
[7] = species: Homo sapiens; assay: Cytotoxicity against human GIN28 cells assessed as reduction in cell viability at 5 ug/ml measured after 48 hrs using PVPVA-formulated compound by Prestoblue assay; type: functional, cell-based; outline: as §2
[8] = Apparent water solubility of the compound in PBS formulated with 900 ug/ml polymer Tween 80 at 100 ug/ml by UV-Visible spectral analysis; type: physicochemical; conditions: buffer
[9] = Apparent water solubility of the compound in PBS formulated with 900 ug/ml polymer PVPVA at 100 ug/ml by UV-Visible spectral analysis; type: physicochemical; conditions: buffer
[10] = species: Homo sapiens; assay: Cytotoxicity against human GIN8 cells assessed as reduction in cell viability at 5 ug/ml measured after 48 hrs using Pluronic-F68-formulated compound by Prestoblue assay; type: functional, cell-based; outline: as §2
[11] = species: Homo sapiens; assay: Cytotoxicity against human GCE28 cells assessed as cell viability at 5 ug/ml measured after 48 hrs using compound suspended in PBS by Prestoblue assay; type: functional, cell-based; outline: as §2
[12] = species: Homo sapiens; assay: Induction of necrosis in human GIN8 cells assessed as induction of nuclear membrane permeability at 12.5 uM measured after 48 hrs by Hoechst 33342/propidium iodide staining based fluorescence microscopy analysis; type: functional, cell-based; outline: as §1
[13] = Cytotoxicity against human GIN8 cells derived from invasive region of GBM patient assessed as reduction in cell viability measured after 48 hrs by Prestoblue assay; type: functional, cell-based
Outline: (§4)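 Compounds diluted in DMEM containing 10% FBS and applied for 48 h. Viability read by PrestoBlue. IC50 calculated from three independent experiments, mean ± SE. Two-way ANOVA with Dunnett's multiple comparisons test.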

[14] = species: Homo sapiens; assay: Cytotoxicity against human GIN28 cells assessed as reduction in cell viability at 5 ug/ml measured after 48 hrs using Pluronic-F68-formulated compound by Prestoblue assay; type: functional, cell-based; outline: as §2
[15] = species: Homo sapiens; assay: Induction of apoptotic death in human GCE28 cells assessed as presence of apoptotic bodies at 12.5 uM measured after 48 hrs by Hoechst 33342/propidium iodide staining based fluorescence microscopy analysis; type: functional, cell-based; outline: as §1
[16] = species: Homo sapiens; assay: Cytotoxicity against human GIN28 cells assessed as reduction in cell viability at 5 ug/ml measured after 48 hrs using Tween 80-formulated compound by Prestoblue assay; type: functional, cell-based; outline: as §2
[17] = Synergistic cytotoxicity against human GIN8 cells assessed as combination index measured after 48 hrs in presence of 3-(4-chlorophenyl)-1-(2-chloro-2-phenylethyl)pyrazolo[3,4-d]pyrimidin-4-amine by Chou-Talalay assay; type: functional
Outline: (§5)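 Two kinase inhibitors were combined at a 1:1 molar ratio, diluted in DMEM with 10% FBS, and incubated with the GBM cells for 48 h. Viability was read by PrestoBlue. Combination index values were calculated from three independent IC50 experiments (n = 3) and are reported as mean ± SD.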

[18] = Synergistic cytotoxicity against human GCE28 cells assessed as combination index measured after 48 hrs in presence of 3-(4-chlorophenyl)-1-(2-chloro-2-phenylethyl)pyrazolo[3,4-d]pyrimidin-4-amine by Chou-Talalay assay; type: functional
Outline: (§6)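 Each drug pair dosed at a 1:1 molar ratio on the GBM lines and incubated 48 h. CI computed from three independent IC50 experiments (n = 3), reported as mean ± SD.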

[19] = species: Homo sapiens; assay: Cytotoxicity against human GCE28 cells assessed as reduction in cell viability at 5 ug/ml measured after 48 hrs using PVPVA-formulated compound by Prestoblue assay; type: functional, cell-based; outline: as §2
[20] = species: Homo sapiens; assay: Cytotoxicity against human GCE28 cells assessed as reduction in cell viability at 5 ug/ml measured after 48 hrs using Tween 80-formulated compound by Prestoblue assay; type: functional, cell-based; outline: as §2
[21] = Apparent water solubility of the compound in PBS formulated with 900 ug/ml of polymer Pluronic F-68 at 100 ug/ml by UV-Visible spectral analysis; type: physicochemical; conditions: buffer
[22] = species: Homo sapiens; assay: Cytotoxicity against human GIN28 cells assessed as reduction in cell viability at 5 ug/ml measured after 48 hrs using compound dissolved in DMSO by Prestoblue assay; type: functional, cell-based; outline: as §2
[23] = species: Homo sapiens; assay: Induction of apoptotic death in human GIN28 cells assessed as nuclear fragmentation at 12.5 uM measured after 48 hrs by Hoechst 33342/propidium iodide staining based fluorescence microscopy analysis; type: functional, cell-based; outline: as §1
[24] = Additive cytotoxicity against human GIN8 cells assessed as combination index measured after 48 hrs in presence of 2-[[4-(2-phenylethylamino)-1-[styryl]pyrazolo[3,4-d]pyrimidin-6-yl]amino]ethanol by Chou-Talalay assay; type: functional; outline: as §6
[25] = species: Homo sapiens; assay: Induction of apoptotic death in human GCE28 cells assessed as […] at 12.5 uM measured after 48 hrs by Hoechst 33342/propidium iodide staining based fluorescence microscopy analysis; type: functional, cell-based; outline: as §1
[26] = species: Homo sapiens; assay: Induction of apoptotic death in human GIN28 cells assessed as presence of apoptotic bodies at 12.5 uM measured after 48 hrs by Hoechst 33342/propidium iodide staining based fluorescence microscopy analysis; type: functional, cell-based; outline: as §1
[27] = Synergistic cytotoxicity against human GIN28 cells assessed as combination index measured after 48 hrs in presence of 3-(4-chlorophenyl)-1-(2-chloro-2-phenylethyl)pyrazolo[3,4-d]pyrimidin-4-amine by Chou-Talalay assay; type: functional; outline: as §6
[28] = species: Homo sapiens; assay: Induction of apoptotic death in human GIN8 cells assessed as nuclear fragmentation at 12.5 uM measured after 48 hrs by Hoechst 33342/propidium iodide staining based fluorescence microscopy analysis; type: functional, cell-based; outline: as §1
[29] = species: Homo sapiens; assay: Induction of apoptotic death in human GIN8 cells assessed as presence of apoptotic bodies at 12.5 uM measured after 48 hrs by Hoechst 33342/propidium iodide staining based fluorescence microscopy analysis; type: functional, cell-based; outline: as §1
[30] = Additive cytotoxicity against human GCE28 cells assessed as combination index measured after 48 hrs in presence of 2-[[4-(2-phenylethylamino)-1-[styryl]pyrazolo[3,4-d]pyrimidin-6-yl]amino]ethanol by Chou-Talalay assay; type: functional; outline: as §6
[31] = Additive cytotoxicity against human GIN28 cells assessed as combination index measured after 48 hrs in presence of 2-[[4-(2-phenylethylamino)-1-[styryl]pyrazolo[3,4-d]pyrimidin-6-yl]amino]ethanol by Chou-Talalay assay; type: functional; outline: as §6
[32] = species: Homo sapiens; assay: Cytotoxicity against human GIN8 cells assessed as reduction in cell viability at 5 ug/ml measured after 48 hrs using Tween 80-formulated compound by Prestoblue assay; type: functional, cell-based; outline: as §2
[33] = species: Homo sapiens; assay: Induction of apoptosis in human GIN28 cells assessed as increase in caspase 3/7 activation at 12.5 uM measured after 48 hrs by CellEvent caspase 3/7 probe based fluorescence analysis; type: functional, cell-based; outline: as §3
[34] = Cytotoxicity against human GCE28 cells derived from central tumor core of GBM patient assessed as reduction in cell viability measured after 48 hrs by Prestoblue assay; type: functional, cell-based; outline: as §4
[35] = species: Homo sapiens; assay: Cytotoxicity against human GIN28 cells assessed as cell viability at 5 ug/ml measured after 48 hrs using compound suspended in PBS by Prestoblue assay; type: functional, cell-based; outline: as §2
[36] = species: Homo sapiens; assay: Cytotoxicity against human GCE28 cells assessed as reduction in cell viability at 5 ug/ml measured after 48 hrs using compound dissolved in DMSO by Prestoblue assay; type: functional, cell-based; outline: as §2
[37] = species: Homo sapiens; assay: Induction of apoptotic death in human GIN28 cells assessed as […] at 12.5 uM measured after 48 hrs by Hoechst 33342/propidium iodide staining based fluorescence microscopy analysis; type: functional, cell-based; outline: as §1
[38] = species: Homo sapiens; assay: Induction of apoptosis in human GCE28 cells assessed as increase in caspase 3/7 activation at 12.5 uM measured after 48 hrs by CellEvent caspase 3/7 probe based fluorescence analysis; type: functional, cell-based; outline: as §3
[39] = species: Homo sapiens; assay: Cytotoxicity against human GCE28 cells assessed as reduction in cell viability at 5 ug/ml measured after 48 hrs using Pluronic-F68-formulated compound by Prestoblue assay; type: functional, cell-based; outline: as §2
[40] = species: Homo sapiens; assay: Induction of necrosis in human GCE28 cells assessed as induction of nuclear membrane permeability at 12.5 uM measured after 48 hrs by Hoechst 33342/propidium iodide staining based fluorescence microscopy analysis; type: functional, cell-based; outline: as §1
[41] = species: Homo sapiens; assay: Cytotoxicity against human GIN8 cells assessed as reduction in cell viability at 5 ug/ml measured after 48 hrs using PVPVA-formulated compound by Prestoblue assay; type: functional, cell-based; outline: as §2
[42] = Cytotoxicity against human GIN28 cells derived from invasive region of GBM patient assessed as reduction in cell viability measured after 48 hrs by Prestoblue assay; type: functional, cell-based; outline: as §4
[43] = Synergistic cytotoxicity against human GIN8 cells assessed as combination index measured after 48 hrs in presence of N-(3-bromophenyl)-1-(2-chloro-2-phenylethyl)-6-(2-morpholinoethylsulfanyl)pyrazolo[3,4-d]pyrimidin-4-amine by Chou-Talalay assay; type: functional; outline: as §5
[44] = Synergistic cytotoxicity against human GIN28 cells assessed as combination index measured after 48 hrs in presence of N-(3-bromophenyl)-1-(2-chloro-2-phenylethyl)-6-(2-morpholinoethylsulfanyl)pyrazolo[3,4-d]pyrimidin-4-amine by Chou-Talalay assay; type: functional; outline: as §5
[45] = Antagonistic cytotoxicity against human GIN8 cells assessed as combination index measured after 48 hrs in presence of 2-[[4-(2-phenylethylamino)-1-[styryl]pyrazolo[3,4-d]pyrimidin-6-yl]amino]ethanol by Chou-Talalay assay; type: functional; outline: as §6
[46] = Synergistic cytotoxicity against human GCE28 cells assessed as combination index measured after 48 hrs in presence of 2-[[4-(2-phenylethylamino)-1-[styryl]pyrazolo[3,4-d]pyrimidin-6-yl]amino]ethanol by Chou-Talalay assay; type: functional; outline: as §6
[47] = Synergistic cytotoxicity against human GIN28 cells assessed as combination index measured after 48 hrs in presence of 2-[[4-(2-phenylethylamino)-1-[styryl]pyrazolo[3,4-d]pyrimidin-6-yl]amino]ethanol by Chou-Talalay assay; type: functional; outline: as §6
[48] = Synergistic cytotoxicity against human GCE28 cells assessed as combination index measured after 48 hrs in presence of N-(3-bromophenyl)-1-(2-chloro-2-phenylethyl)-6-(2-morpholinoethylsulfanyl)pyrazolo[3,4-d]pyrimidin-4-amine by Chou-Talalay assay; type: functional; outline: as §6

In the case of `ClC(Cn1ncc2c(Nc3cccc(Br)c3)nc(SCCN3CCOCC3)nc21)c1ccccc1` (stereo unspecified), the Activity [1] is reported as “Active”, the Activity [2] is reported as “Active” and the Activity [3] is reported as “inactive”. The Activity [4] was “Active”, the Activity [5] was “Active” and the Activity [6] was “inactive”. The Activity [7] was “Active”, the solubility [8] was “Soluble” and the solubility [9] was “Soluble”. The Activity [10] was “Active”, the Activity [11] was “inactive” and the Activity [12] was “inactive”. The IC50 [13] was 11.2 µM, the Activity [14] was “Active” and the Activity [15] was “Active”. The Activity [16] was “Active”, the CI [17] was 0.53 and the CI [18] was 0.88. For the same compound, the Activity [19] was “Active”, the Activity [20] was “Active” and the solubility [21] was “Soluble”. For the same compound, the Activity [22] was “Active”, the Activity [23] was “Active” and the CI [24] was 0.99. For the same compound, the Activity [25] was “Active”, the Activity [26] was “Active” and the CI [27] was 0.76. The Activity [28] was “Active”, the Activity [29] was “Active” and the CI [30] was 0.97. The CI [31] was 0.9, the Activity [32] was “Active” and the Activity [33] was “Active”. For the same compound, the IC50 [34] was 7.2 µM, the Activity [35] was “inactive” and the Activity [36] was “Active”. The Activity [37] was “Active”, the Activity [38] was “Active” and the Activity [39] was “Active”. The Activity [40] was “inactive”, the Activity [41] was “Active” and the IC50 [42] was 7.7 µM.

For `Nc1ncnc2c1c(-c1ccc(Cl)cc1)nn2CC(Cl)c1ccccc1` (stereo unspecified), the CI [43] was 0.53, the CI [44] was 0.76 and the CI [45] was 1.13. It also gave an IC50 [13] of 54.7 µM, a CI [46] of 0.46 and a CI [47] of 0.57. The CI [48] was 0.88, the IC50 [34] was 47.6 µM and the IC50 [42] was 49.8 µM.
